Data from ChEMBL document CHEMBL1142508, “3-Amino-2(5H)furanones as inhibitors of subgenomic hepatitis C virus RNA replication” (Bioorg Med Chem, 2008).

Tests used:
[1] = test system: Hepatitis C virus; assay: Antiviral activity against HCV in human HBI10A cells by ELISA; type: functional, organism-based, Hepacivirus hominis
Procedure, shortened: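 HCV subgenomic replicon-bearing Huh-7-derived HBI10A cells kept in D-MEM + 10% FBS with G418. Compounds from DMSO stocks, diluted in D-MEM, DMSO at most 1%, tested at final 10^3, 10^2, […]. Cell-ELISA for NS3 with anti-NS3 10E5/24 MAb, in triplicate. Parental Huh-7 cells give the background. EC50 from Hill-equation fit of NS3 signal reduction. IFN-α positive control.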

[2] = Cytotoxicity against human HBI10A cells after 20 hrs by MTS assay; type: cell-based
Procedure, shortened: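 MTS read-out in HBI10A replicon cells seeded at 1 × 10^4 per 100 µL D-MEM + 5% FBS. After 4 h at 37 °C, compounds added at final 10^3, 10^2, […]. Incubated 20 h at 37 °C, then MTS for a further 4 h. Stopped with 10% SDS; absorbance at 492 nm.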

| EC50 [1] [µM] | IC50 [1] [µM] | Compound | CC50 at 20 h [2] [µM] |
| --- | --- | --- | --- |
| > 1000 | – | CCOC(=O)C1=C(NC)C(=O)OC1C(=O)OCC (stereo not drawn) | > 1000 |
| 66 | – | CNC1=C(C(=O)OC)C(C)OC1O (stereo not drawn) | > 1000 |
| 17 | – | CNC1=C(c2ccccc2)C(c2ccccc2)OC1=O (stereo not drawn) | 28 |
| 521 | – | CNC1=C(C(C)=O)COC1=O | > 1000 |
| 132 | – | CNC1=C(C(C)=O)C(C)OC1=O (stereo not drawn) | 819 |
| 525 | – | CNC1=C(C(=O)OC)C(C)OC1=O (stereo not drawn) | > 1000 |
| > 1000 | – | COC(=O)C1=C(NCc2ccccc2)C(=O)OC1C (stereo not drawn) | > 1000 |
| 9.3 | 0.15 | O=C(O)c1nc(-c2cccs2)nc(O)c1O | – |
| 19 | – | CNC1=C(C(=O)Nc2ccccc2)C(C)OC1=O (stereo not drawn) | > 1000 |
